Assay results from different studies.
Protocols differ between the studies behind these lines. pIC50: −log10 of the molar value.
Cell line: NCI-H522
Read-out: cell growth or viability

SMILES	test	conditions	endpoint	result
Cc1cc(C)n(C(=S)[S][Au][PH](CCCCCC[PH]([Au][S]C(=S)n2nc(C)cc2C)(c2ccccc2)c2ccccc2)(c2ccccc2)c2ccccc2)n1	SRB	–	GI50	1240 nM
c1ccc2cc(Cn3cc[n+](Cc4ccc5ccccc5c4)c3)ccc2c1	SRB	–	TGI	3110 nM
COc1ccc(C(=O)/C=C/c2cccc(Cl)c2Cl)cc1S(N)(=O)=O	SRB	10 µM	inhibition	156%
CCc1n(Cc2ccc3ccccc3n2)cc[n+]1Cc1ccc2ccccc2n1	SRB	–	TGI	1490 nM
COc1cccc(Oc2ccccc2NC(=O)CNC(=O)c2cccc3ccccc23)c1	SRB	48 h	GI50	178 nM
COc1ccc(C(=O)/C=C/c2ccc3ccccc3c2)cc1S(N)(=O)=O	SRB	10 µM	inhibition	163%
COc1ccc(C2=Nn3c(NN=C4C(=O)Nc5ccc(OC)cc54)nnc3SC2)cc1	SRB	10 µM	inhibition	25%
O=C1NC(=NCc2cccs2)S/C1=C\c1ccc2ncccc2c1	–	–	pIC50	< 5.00
CCCc1n(Cc2ccc3ccccc3n2)cc[n+]1Cc1ccc2ccccc2n1	SRB	–	TGI	4300 nM
COc1ccc(C(=O)/C=C/c2cccnc2)cc1S(N)(=O)=O	SRB	48 h	GI50	10500 nM
COc1ccc(-c2ccc(-c3ccc(C(=N)N)nc3)s2)cc1	SRB	–	GI50	1900 nM
c1ccc(-c2n(Cc3ccc4ccccc4c3)cc[n+]2Cc2ccc3ccccc3c2)cc1	SRB	–	TGI	2580 nM
COc1ccc(C(=O)/C=C/c2cccc3ccccc23)cc1S(N)(=O)=O	SRB	48 h	GI50	1600 nM
